Experimental data from ChEMBL document CHEMBL4765271, “Design, synthesis and biological evaluation of 2,3-dihydro-5,6-dimethoxy-1H-inden-1-one and piperazinium salt hybrid derivatives as hAChE and hBuChE enzyme inhibitors” (Eur J Med Chem, 2020).
Active and inactive are the calls of the source. No cut-off for these calls is given here.

Experiments:
Acetylcholinesterase [1] = molecular target: T1, Acetylcholinesterase (Homo sapiens, UniProt P22303); experiment: Inhibition of human erythrocyte AChE using acetylthiocholine as substrate measured after 5 mins by Ellman's method
Homo sapiens = species: Homo sapiens; experiment: Selectivity ratio of IC50 for human erythrocyte AChE to IC50 for human plasma BuChE
Method in brief: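 Ellman assay used cholinesterases from human blood. Inhibitor at five concentrations was pre-incubated 5 min at 37 °C in phosphate buffer pH 8 with DTNB (3.5 mM stock) and acetylthiocholine iodide substrate (7 mM stock). The reaction was started with enzyme and read as absorbance increase at 412 nm. Each run was done twice. The ratio is derived from the AChE and BuChE IC50 values.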

Cholinesterase [2] = molecular target: T2, Cholinesterase (Homo sapiens, UniProt P06276); experiment: Inhibition of human plasma BuChE using butyrylthiocholine as substrate measured after 5 mins by Ellman's method
SH-SY5Y = experiment: Cytotoxicity against human SH-SY5Y cells measured after 48 hrs by MTT assay; type: ADME, cell-based
Acetylcholinesterase [3] = molecular target: T1, Acetylcholinesterase
HFF = experiment: Cytotoxicity against HFF cells assessed as reduction in cell viability incubated for 48 hrs by MTT assay; type: ADME, cell-based; conditions: Homo sapiens
Acetylcholinesterase [4] = molecular target: T1, Acetylcholinesterase; experiment: Non competitive inhibition of human erythrocyte AChE using varying levels of acetylthiocholine iodide as substrate by Lineweaver-Burk plot analysis
MCF7 = experiment: Cytotoxicity against human MCF7 cells after 48 hrs by MTT assay; type: ADME, cell-based; conditions: MCF7, 48 h
Cholinesterase [5] = molecular target: T2, Cholinesterase; experiment: Non competitive inhibition of human plasma BuChE using varying levels of butyrylthiocholine iodide as substrate by Lineweaver-Burk plot analysis
PC-12 [6] = experiment: Antioxidant activity in amyloid beta (1 to 42)-induced oxidative stress in rat PC-12 cells assessed as reduction in ROS formation measured after 24 hrs by DCFH-DA staining based fluorescence spectrophotometric assay; type: functional, cell-based
Method in brief: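 Intracellular ROS: PC12 cells given 5 μM Aβ(1-42) with or without compound (1 or 10 μM), then loaded with 10 μM DCFH-DA for 5 min at room temperature. DCF fluorescence read at ex 485/em 530 nm, with DAPI counterstain (ex 358/em 461) for microscopy.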

PC-12 [7] = experiment: Antioxidant activity in amyloid beta (1 to 42)-induced oxidative stress in rat PC-12 cells assessed as reduction in ROS formation by measuring apoptotic index at 10 uM measured after 24 hrs by DAPI staining based TUNEL assay (reference value: 60 +/- 10); type: functional
PC-12 [8] = experiment: Cytoprotective activity against amyloid beta (1 to 42)-induced toxicity in rat PC-12 cells assessed as decrease in LDH level by spectrophotometric assay; type: functional, cell-based
Method in brief: (§1)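 PC12 cells exposed to 5 μM Aβ(1-42) in serum-free DMEM 24 h at 37 °C, then compound (1 or 10 μM) added for 24 h. LDH in culture medium measured as rate of NADH oxidation (pyruvate→lactate), read as absorbance decrease at 340 nm. Expressed as leakage into medium relative to total LDH.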

PC-12 [9] = experiment: Cytoprotective activity against amyloid beta (1 to 42)-induced toxicity in rat PC-12 cells assessed as decrease in MDA level measured after 8 hrs by TBARS assay; type: functional, cell-based
Method in brief: (§2)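 Cells seeded in six-well plates, exposed to 5 μM Aβ(1-42) with or without compound (1 or 10 μM) for 8 h. They were collected and sonicated on ice, then lysed with SDS. TBA reagent added and heated at 95 °C for 45-60 min. MDA read by TBARS absorbance at 535 nm.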

PC-12 [10] = experiment: Antioxidant activity in amyloid beta (1 to 42)-induced oxidative stress in rat PC-12 cells assessed as reduction in ROS formation measured after 24 hrs by DAPI staining based TUNEL assay; type: functional, cell-based
Method in brief: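 Aβ(1-42) (5 μM) treated PC12 cells, with compound at 1 or 10 μM, fixed in 4% paraformaldehyde (1 h), blocked with […], then permeabilized with 0.1% Triton X-100/0.1% sodium citrate on ice. TUNEL reaction 60 min at 37 °C, DAPI nuclear counterstain, imaged by fluorescence/confocal microscopy.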

Acetylcholinesterase [11] = molecular target: T1, Acetylcholinesterase; experiment: Mixed type inhibition of human erythrocyte AChE using varying levels of acetylthiocholine iodide as substrate by Lineweaver-Burk plot analysis
PC-12 [12] = experiment: Antioxidant activity in amyloid beta (1 to 42)-induced oxidative stress in rat PC-12 cells assessed as reduction in ROS formation by measuring DCF fluorescence intensity at 1 uM measured after 24 hrs by DCFH-DA staining based fluorescence spectrophotometric assay (reference value: 51 +/- 11); type: functional
PC-12 [13] = experiment: Antioxidant activity in amyloid beta (1 to 42)-induced oxidative stress in rat PC-12 cells assessed as increase in TAC level at 1 to 10 uM in presence of ABTS by spectrophotometric assay; type: functional, cell-based; conditions: dose 1-10 µM
Method in brief: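 Total antioxidant capacity measured with the ABTS/myoglobin method: 10 mM PBS pH 7.2, myoglobin, ABTS (300 μM final) and diluted sample or Trolox held 3 min at 25 °C. The reaction was started and absorbance read at 450 nm for 5 min at 25 °C. Cells were treated with 5 μM Aβ(1-42) with or without compound.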

PC-12 [14] = experiment: Antioxidant activity in amyloid beta (1 to 42)-induced oxidative stress in rat PC-12 cells assessed as reduction in ROS formation by measuring apoptotic index at 1 uM measured after 24 hrs by DAPI staining based TUNEL assay (reference value: 60 +/- 10); type: functional
PC-12 [15] = experiment: Cytoprotective activity against amyloid beta (1 to 42)-induced toxicity in rat PC-12 cells assessed as decrease in LDH level at 1 uM by spectrophotometric assay relative to control; type: functional; set-up: scale not given: the % may be the effect or the level left; method in brief: as §1
PC-12 [16] = experiment: Antioxidant activity in amyloid beta (1 to 42)-induced oxidative stress in rat PC-12 cells assessed as reduction in ROS formation by measuring DCF fluorescence intensity at 10 uM measured after 24 hrs by DCFH-DA staining based fluorescence spectrophotometric assay (reference value: 51 +/- 11); type: functional
PC-12 [17] = experiment: Antiinflammatory activity in amyloid beta (1 to 42)-induced cytokine production in rat PC-12 cells assessed as decrease in IL-1beta mRNA level by SYBR green dye based RT-PCR analysis; type: functional, cell-based
Method in brief: (§3)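 PC12 cells (7-day cultures, DMEM with 7% FBS, 7% horse serum) exposed to 5 μM Aβ(1-42) in serum-free DMEM for 24 h at 37 °C, 5% CO2, then compound at 1 or 10 μM for 24 h. Total RNA isolated, reverse transcribed, and IL-1β and TNF-α mRNA quantified by SYBR Green real-time PCR; 2^-ΔΔCT method relative to β-actin.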

PC-12 [18] = experiment: Cytoprotective activity against amyloid beta (1 to 42)-induced toxicity in rat PC-12 cells assessed as decrease in LDH level at 10 uM by spectrophotometric assay relative to control; type: functional; set-up: scale not given: the % may be the effect or the level left; method in brief: as §1
PC-12 [19] = experiment: Antiinflammatory activity in amyloid beta (1 to 42)-induced cytokine production in rat PC-12 cells assessed as decrease in TNFalpha mRNA level by SYBR green dye based RT-PCR analysis; type: functional, cell-based; method in brief: as §3
PC-12 [20] = experiment: Cytoprotective activity against amyloid beta (1 to 42)-induced toxicity in rat PC-12 cells assessed as decrease in MDA level at 1 to 10 uM measured after 8 hrs by TBARS assay relative to control; type: functional; set-up: scale not given: the % may be the effect or the level left; conditions: dose 1-10 µM; method in brief: as §2
PC-12 [21] = experiment: Protection against amyloid beta (1 to 42)-induced toxicity in rat PC-12 cells assessed as increase in cell viability measured after 24 hrs by transmission electron microscopy; type: functional, cell-based
Method in brief: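 PC12 cells incubated with 5 μM Aβ(1-42), with or without compound at 1 or 10 μM, at 37 °C for 24 h. Cell morphology and viability were compared by transmission electron microscopy.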

Cholinesterase [22] = molecular target: T2, Cholinesterase; experiment: Inhibition of human plasma BuChE at 100 uM using butyrylthiocholine as substrate measured after 5 mins by Ellman's method relative to control
Method in brief: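 Ellman spectrophotometric assay using cholinesterases from human blood. The 1 ml medium held pH 8 phosphate buffer, DTNB (3.5 mM stock), thiocholine substrate (7 mM stock) and inhibitor. It was preincubated 5 min at 37 °C, then started by adding enzyme. Absorbance increase was read at 412 nm over 5 min intervals against control cuvettes. Each experiment was run twice.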

T2 sequence (P06276 whole entry): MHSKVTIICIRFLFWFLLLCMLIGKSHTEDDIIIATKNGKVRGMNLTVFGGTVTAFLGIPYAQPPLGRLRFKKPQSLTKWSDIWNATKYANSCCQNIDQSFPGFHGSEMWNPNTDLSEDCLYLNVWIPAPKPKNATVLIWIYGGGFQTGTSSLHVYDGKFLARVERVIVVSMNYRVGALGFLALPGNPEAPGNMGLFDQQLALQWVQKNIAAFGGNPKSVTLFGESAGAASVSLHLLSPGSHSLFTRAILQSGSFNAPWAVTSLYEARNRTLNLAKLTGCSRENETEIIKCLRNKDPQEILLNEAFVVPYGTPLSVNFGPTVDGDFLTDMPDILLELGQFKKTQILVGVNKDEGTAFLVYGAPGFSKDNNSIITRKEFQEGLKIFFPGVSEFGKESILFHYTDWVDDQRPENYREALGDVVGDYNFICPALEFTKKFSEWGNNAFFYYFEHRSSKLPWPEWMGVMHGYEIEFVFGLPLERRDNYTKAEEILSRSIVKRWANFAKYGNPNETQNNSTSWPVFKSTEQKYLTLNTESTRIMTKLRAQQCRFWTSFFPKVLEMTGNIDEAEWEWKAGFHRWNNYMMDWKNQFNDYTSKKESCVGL
T1 sequence (P22303 whole entry): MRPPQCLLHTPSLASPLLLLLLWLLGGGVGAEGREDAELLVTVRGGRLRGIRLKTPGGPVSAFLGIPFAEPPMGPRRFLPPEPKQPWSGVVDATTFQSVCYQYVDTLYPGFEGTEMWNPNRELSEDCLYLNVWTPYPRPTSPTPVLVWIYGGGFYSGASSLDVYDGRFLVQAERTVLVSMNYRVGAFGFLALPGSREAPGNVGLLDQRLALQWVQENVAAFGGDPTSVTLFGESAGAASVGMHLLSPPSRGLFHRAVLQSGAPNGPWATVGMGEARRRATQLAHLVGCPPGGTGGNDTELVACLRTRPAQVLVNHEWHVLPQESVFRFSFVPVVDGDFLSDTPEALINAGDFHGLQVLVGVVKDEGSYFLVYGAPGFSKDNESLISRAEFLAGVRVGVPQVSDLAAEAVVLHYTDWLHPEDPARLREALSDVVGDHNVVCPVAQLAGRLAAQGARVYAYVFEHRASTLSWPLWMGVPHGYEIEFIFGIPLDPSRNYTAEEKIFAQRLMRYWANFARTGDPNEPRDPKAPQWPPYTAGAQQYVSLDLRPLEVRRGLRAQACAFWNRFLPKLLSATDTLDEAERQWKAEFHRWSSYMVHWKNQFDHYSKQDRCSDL

COc1cc2c(cc1OC)C(=O)/C(=C/c1ccc(N3CC[N+](C)(Cc4ccc(Br)cc4)CC3)cc1)C2
IC50 (Acetylcholinesterase [1]): 2550 nM
Ratio IC50 (Homo sapiens): 0.55
IC50 (Cholinesterase [2]): 4600 nM

C=CC[N+]1(C)CCN(c2ccc(/C=C3\Cc4cc(OC)c(OC)cc4C3=O)cc2)CC1
IC50 (Acetylcholinesterase [1]): 430 nM
Ratio IC50 (Homo sapiens): 0.02
IC50 (Cholinesterase [2]): 25200 nM

COc1cc2c(cc1OC)C(=O)/C(=C/c1ccc(N3CC[N+](C)(Cc4ccccc4)CC3)cc1)C2
IC50 (Acetylcholinesterase [1]): 370 nM
Ratio IC50 (Homo sapiens): 0.86
IC50 (SH-SY5Y): 1280 nM
IC50 (Cholinesterase [2]): 430 nM
Kinact (Acetylcholinesterase [3]): 0.5 µM
IC50 (HFF): 2400 nM
Ki (Acetylcholinesterase [4]): 500 nM
IC50 (MCF7): 1200 nM
Ki (Cholinesterase [5]): 400 nM

COc1cc2c(cc1OC)C(=O)/C(=C/c1ccc(N3CC[N+](C)(CCO)CC3)cc1)C2
IC50 (Acetylcholinesterase [1]): 1100 nM
Ratio IC50 (Homo sapiens): 0.17
IC50 (Cholinesterase [2]): 6480 nM

CCC[N+]1(C)CCN(c2ccc(/C=C3\Cc4cc(OC)c(OC)cc4C3=O)cc2)CC1
IC50 (Acetylcholinesterase [1]): 2150 nM
Ratio IC50 (Homo sapiens): 0.11
IC50 (Cholinesterase [2]): 20200 nM

COc1cc2c(cc1OC)C(=O)/C(=C/c1ccc(N3CC[N+](C)(Cc4cccc(Cl)c4)CC3)cc1)C2.[Br-]
IC50 (Acetylcholinesterase [1]): 320 nM
Activity (PC-12 [6]): Dose-dependent effect
Activity_index (PC-12 [7]): 35
Ratio IC50 (Homo sapiens): 0.74
Activity (PC-12 [8]): Dose-dependent effect
IC50 (SH-SY5Y): 1230 nM
Activity (PC-12 [9]): Dose-dependent effect
Activity (PC-12 [10]): Dose-dependent effect
Ki (Acetylcholinesterase [11]): 1000 nM
Kinact (Acetylcholinesterase [11]): 0.5 µM
IC50 (Cholinesterase [2]): 430 nM
Flu intensity (PC-12 [12]): 51
Activity (PC-12 [13]): Active
Activity_index (PC-12 [14]): 50
Activity (PC-12 [15]): 16.6%
IC50 (HFF): 1980 nM
Flu intensity (PC-12 [16]): 38
IC50 (MCF7): 1520 nM
Activity (PC-12 [17]): Dose-dependent effect
Activity (PC-12 [18]): 27.5%
Activity (PC-12 [19]): Dose-dependent effect
Activity (PC-12 [20]): 40.4%
Ki (Cholinesterase [5]): 500 nM
Activity (PC-12 [21]): Dose-dependent effect

COc1cc2c(cc1OC)C(=O)/C(=C/c1ccc(N3CC[N+](C)(Cc4cccc(Br)c4)CC3)cc1)C2
IC50 (Acetylcholinesterase [1]): 1990 nM
Ratio IC50 (Homo sapiens): 3.06
IC50 (Cholinesterase [2]): 650 nM

COc1cc2c(cc1OC)C(=O)/C(=C/c1ccc(N3CCN(C)CC3)cc1)C2
IC50 (Acetylcholinesterase [1]): 320 nM
inhibition (Cholinesterase [22]): 23.9%
